Data as given in ChEMBL document CHEMBL1123083, “Synthesis and antiherpetic activity of (S)-, (R)-, and (+/-)-9-[(2,3-dihydroxy-1-propoxy)methyl]guanine, linear isomers of 2'-nor-2'-deoxyguanosine” (J Med Chem, 1985).
Converted amounts (≈) assume the structure as drawn.

Experiments:
Human alphaherpesvirus 1 [1] = test: Efficacy was evaluated against Oraficial HSV-1 infection in mice with lesions administered orally at dose 3.1 mg/kg per day; Total mice tested 10; type: ADME, organism-based; set-up: route oral; settings: mouse, in vivo, po
Procedure, shortened: (§1)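 HSV-1 strain S inoculated in the orofacial area of mice as previously described. Half-daily doses given by gavage 8 h apart, starting 3 h after infection, for 7 days. On day 7 after infection, mice with lesions per group and average lesion score were recorded (95% confidence interval). Significance was judged against placebo-treated infected mice (p < 0.05).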

Human alphaherpesvirus 1 [2] = test: Efficacy was evaluated against Oraficial HSV-1 infection in mice with lesions administered orally at a dose 50 mg/kg per day.; type: ADME, organism-based; set-up: route oral; settings: mouse, in vivo, po; procedure, shortened: as §1
Human alphaherpesvirus 1 [3] = test: Efficacy was evaluated against Systemic HSV-1 infection in mice at a daily dose of 3.1 mg/kg administered orally.; type: ADME, organism-based; set-up: dose 3.1 mg/kg; settings: mouse, in vivo, po
Procedure, shortened: (§2)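 Mixed-sex ICR/Ha mice (10–20 g) were infected intraperitoneally with 50–100 LD50 of HSV-1 Schooler. Oral dosing of 0.1 mL twice daily for 7 days began immediately after infection. Groups were of about 10 mice. Deaths were recorded daily for 15 days, giving survivors/total and mean survival time with 95% CI. Significance was judged against placebo-treated infected mice using transformed survival times.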

Human alphaherpesvirus 1 [4] = test: Efficacy was evaluated against Oraficial HSV-1 infection in mice with lesions administered orally at a dose 12.5 mg/kg per day; Total mice tested 10; type: organism-based; set-up: route oral; settings: mouse, in vivo, po; procedure, shortened: as §1
Human alphaherpesvirus 1 [5] = test: In vitro anti viral activity tested against HSV-1(Schooler) virus on Rabbit kidney cell cultures; 1-3; type: functional; settings: Human alphaherpesvirus 1, kidney; read-out: ED50 (the source's name)
Procedure, shortened: (§3)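 Confluent primary rabbit kidney monolayers were preincubated with serial drug dilutions in EMEM with 2% fetal calf serum and neomycin. They were then challenged with about 10 TCID50 of HSV-1 Schooler and incubated at 37 °C. Cytopathology was scored on day 5.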

Human alphaherpesvirus 1 [6] = test: Efficacy was evaluated against Systemic HSV-1 infection in mice at a daily dose of 3.1 mg/kg administered orally; Total mice tested 10; type: ADME, organism-based; set-up: dose 3.1 mg/kg; settings: mouse, in vivo, po; procedure, shortened: as §2
Human alphaherpesvirus 1 [7] = test: Efficacy was evaluated against Systemic HSV-1 infection in mice at a daily dose of 50 mg/kg administered orally; Total mice tested 10; type: organism-based; set-up: dose 50 mg/kg; settings: mouse, in vivo, po; procedure, shortened: as §2
Human alphaherpesvirus 2 [8] = test: In vitro anti viral activity tested against HSV-2(Curtis) virus on Rabbit kidney cell cultures; 1-3; type: functional; settings: Human alphaherpesvirus 2, kidney; read-out: ED50 (the source's name)
Procedure, shortened: as §3, with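 “Schooler or HSV-2 Curtis” for “Schooler”, “5. ED50 is the concentration preventing cytopathology in half of the infected cultures.” for “5.”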

[9] = system: DNA polymerase (Homo sapiens); test: Evaluated for DNA polymerase inhibition activity against HeLa cells.
Human betaherpesvirus 5 [10] = test: In vitro anti viral activity tested against HCMV(AD169) virus on MRC-5 cell monolayers; 20-25; type: functional; settings: Human betaherpesvirus 5, MRC5; read-out: ED50 (the source's name)
Procedure, shortened: (§4)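 MRC-5 monolayers were infected with HCMV AD169 for 1 h at 37 °C. Compound diluted in maintenance medium was then added and incubation continued for 7 days at 37 °C. Monolayers were stained and plaques counted. ED50 is the concentration reducing plaque number by 50%.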

Human alphaherpesvirus 1 [11] = test: Efficacy was evaluated against Systemic HSV-1 infection in mice at a daily dose of 12.5 mg/kg administered orally; Total mice tested 10; type: ADME, organism-based; set-up: dose 12.5 mg/kg; settings: mouse, in vivo, po; procedure, shortened: as §2
Human alphaherpesvirus 1 [12] = test: Efficacy was evaluated against Systemic HSV-1 infection in mice at a daily dose of 12.5 mg/kg administered orally.; type: ADME, organism-based; set-up: dose 12.5 mg/kg; settings: mouse, in vivo, po; procedure, shortened: as §2
Human alphaherpesvirus 1 [13] = test: Efficacy was evaluated against Systemic HSV-1 infection in mice at a daily dose of 50 mg/kg administered orally.; type: ADME, organism-based; set-up: dose 50 mg/kg; settings: mouse, in vivo, po; procedure, shortened: as §2
Human alphaherpesvirus 1 [14] = test: Efficacy was evaluated against Oraficial HSV-1 infection in mice with lesions administered orally at a dose 3.1 mg/kg per day.; type: ADME, organism-based; set-up: route oral; settings: mouse, in vivo, po; procedure, shortened: as §1
Human alphaherpesvirus 1 [15] = test: Evaluated for DNA polymerase inhibition activity against herpes simplex virus-1 (HSV-1); type: functional
Procedure, shortened: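 Step II mixture supplied the phosphorylated test material. Step I: compound with HSV-1 thymidine kinase, 4 h, 37 °C. Step II: then HSV-1-infected HeLa crude extract plus GMP kinase, overnight, 30 °C. A 20 μL sample went to a 1 h, 37 °C DNA polymerase assay at pH 8 with activated salmon sperm DNA, 0.05 mM each dNTP ([³H]dTTP) and infected HeLa extract. (NH₄)₂SO₄ 0.1 M was present for the viral enzyme and omitted for the cellular polymerases. Read-out: TCA-precipitable radioactivity.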

Human alphaherpesvirus 1 [16] = test: Efficacy was evaluated against Oraficial HSV-1 infection in mice with lesions administered orally at a dose 50 mg/kg per day; Total mice tested 10; type: organism-based; set-up: route oral; settings: mouse, in vivo, po; procedure, shortened: as §1
Human alphaherpesvirus 1 [17] = test: Efficacy was evaluated against Oraficial HSV-1 infection in mice with lesions administered orally at a dose 12.5 mg/kg per day.; type: ADME, organism-based; set-up: route oral; settings: mouse, in vivo, po; procedure, shortened: as §1
Mus musculus = test: Efficacy was evaluated against Systemic HSV-1 infection in mice at a daily dose of 12.5 mg/kg administered subcutaneously.; type: ADME, organism-based; set-up: dose 12.5 mg/kg, route subcutaneous; settings: in vivo, sc
Procedure, shortened: (§5)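 ICR/Ha mice (10–20 g, mixed sex) were infected intraperitoneally with 50–100 LD50 of HSV-1 Schooler. Subcutaneous dosing of 0.1 mL twice daily for 4 days started immediately after infection. Groups were of about 10 mice. Survival was recorded daily for 15 days and reported as survivors/total and mean survival time (95% CI). Transformed survival times were compared with placebo-treated infected mice (p < 0.05).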

Human alphaherpesvirus 1 [18] = test: Efficacy was evaluated against Systemic HSV-1 infection in mice at a daily dose of 0.8 mg/kg administered subcutaneously; Tested mice 10; type: organism-based; set-up: dose 0.8 mg/kg, route subcutaneous; settings: mouse, in vivo, sc; procedure, shortened: as §5
Human alphaherpesvirus 1 [19] = test: Efficacy was evaluated against Systemic HSV-1 infection in mice at a daily dose of 3.1 mg/kg administered subcutaneously.; type: ADME, organism-based; set-up: dose 3.1 mg/kg, route subcutaneous; settings: mouse, in vivo, sc; procedure, shortened: as §5
Human alphaherpesvirus 1 [20] = test: Efficacy was evaluated against Systemic HSV-1 infection in mice at a daily dose of 3.1 mg/kg administered subcutaneously; Tested mice 10; type: ADME, organism-based; set-up: dose 3.1 mg/kg, route subcutaneous; settings: mouse, in vivo, sc; procedure, shortened: as §5
Human alphaherpesvirus 1 [21] = test: Efficacy was evaluated against Systemic HSV-1 infection in mice at a daily dose of 0.8 mg/kg administered subcutaneously.; type: ADME, organism-based; set-up: dose 0.8 mg/kg, route subcutaneous; settings: mouse, in vivo, sc; procedure, shortened: as §5
Human betaherpesvirus 5 [22] = test: In vitro anti viral activity tested against HCMV(AD169) virus on MRC-5 cell monolayers; 0.4-1.6; type: functional; settings: Human betaherpesvirus 5, MRC5; read-out: ED50 (the source's name); procedure, shortened: as §4
Human alphaherpesvirus 2 [23] = test: In vitro anti viral activity tested against HSV-2(Curtis) virus on Rabbit kidney cell cultures; 3-6; type: functional; settings: Human alphaherpesvirus 2, kidney; read-out: ED50 (the source's name)
Procedure, shortened: as §3, with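 “Schooler or HSV-2 Curtis” for “Schooler”, “5. ED50 is the concentration preventing cytopathology in half of the infected cultures.” for “5.”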

Human alphaherpesvirus 3 = test: In vitro anti viral activity tested against VZV(KMcC) virus on MRC-5 cell monolayers; 1-2; type: functional; settings: Human alphaherpesvirus 3, MRC5; read-out: ED50 (the source's name)
Human alphaherpesvirus 1 [24] = test: Efficacy was evaluated against Systemic HSV-1 infection in mice at a daily dose of 12.5 mg/kg administered subcutaneously; Tested mice 10; type: organism-based; set-up: dose 12.5 mg/kg, route subcutaneous; settings: mouse, in vivo, sc; procedure, shortened: as §5

## Nc1nc2c(ncn2COCCO)c(=O)[nH]1 [ACYCLOVIR]
Human alphaherpesvirus 1 [1]
  Mice with lesions: 10
Human alphaherpesvirus 1 [2]
  Average lesion score: 1.45
Human alphaherpesvirus 1 [3]
  Average survival: 6.5 days
Human alphaherpesvirus 1 [4]
  Mice with lesions: 8
Human alphaherpesvirus 1 [5]
  EC50: 1 µg/mL (≈ 4.44 µM)
Human alphaherpesvirus 1 [6]
  Survivors: 0
Human alphaherpesvirus 1 [7]
  Survivors: 2
Human alphaherpesvirus 2 [8]
  EC50: 1 µg/mL (≈ 4.44 µM)
[9]
  Inhibition: 34%
Human betaherpesvirus 5 [10]
  EC50: 20 µg/mL (≈ 88.8 µM)
Human alphaherpesvirus 1 [11]
  Survivors: 1
Human alphaherpesvirus 1 [12]
  Average survival: 7.6 days
Human alphaherpesvirus 1 [13]
  Average survival: 8.7 days
Human alphaherpesvirus 1 [14]
  Average lesion score: 3.75
Human alphaherpesvirus 1 [15]
  Inhibition: 85%
Human alphaherpesvirus 1 [16]
  Mice with lesions: 6
Human alphaherpesvirus 1 [17]
  Average lesion score: 2.95

## Nc1nc2c(ncn2COC(CO)CO)c(=O)[nH]1 [GANCICLOVIR]
Human alphaherpesvirus 1 [5]
  EC50: 1 µg/mL (≈ 3.92 µM)
Mus musculus
  Average survival: 14.6 days
[9]
  Inhibition: 13%
Human alphaherpesvirus 1 [18]
  Survivors: 3
Human alphaherpesvirus 1 [19]
  Average survival: 12.6 days
Human alphaherpesvirus 1 [20]
  Survivors: 5
Human alphaherpesvirus 1 [21]
  Average survival: 9.8 days
Human betaherpesvirus 5 [22]
  EC50: 0.4 µg/mL (≈ 1.57 µM)
Human alphaherpesvirus 1 [15]
  Inhibition: 55%
Human alphaherpesvirus 2 [23]
  EC50: 3 µg/mL (≈ 11.8 µM)
Human alphaherpesvirus 3
  EC50: 1 µg/mL (≈ 3.92 µM)
Human alphaherpesvirus 1 [24]
  Survivors: 7
